Results from ChEMBL document CHEMBL1126589, “Substituted 3-(phenylmethyl)-1H-indole-5-carboxamides and 1-(phenylmethyl)indole-6-carboxamides as potent, selective, orally active antagonists of the peptidoleukotrienes” (J Med Chem, 1993).

Test system: Rattus norvegicus
Assay: Integrated area under the blood concentration vs time curve for the period 0-24 hr postdose of 2.5 mg/kg (normalized to a 1 mg/kg dose) in rat
Format: ADME, organism-based
Design: dose 2.5 mg/kg, time < 24 hr
Settings: in vivo
In short: (§1)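 Sprague-Dawley rats, fasted overnight, cannulated in carotid artery and/or jugular vein at least 20 h before dosing. Oral doses 1 or 2.5 mg/kg, iv 2.5 mg/kg via jugular cannula, in polyethylene glycol/phosphate buffered saline. Unchanged compound in whole blood measured by HPLC over 0–24 h; AUC by trapezoidal rule; values also normalized to 1.0 mg/kg.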

AUC | SMILES
4070 ng/h/mL | CCC(CC)CNC(=O)c1ccc2c(c1)c(Cc1ccc(C(=O)NS(=O)(=O)c3ccccc3C)cc1OC)cn2CC

Test system: not listed separately
Assay: ED50 ratio of LTD4 peroral administration / LTD4 intravenous administration
Format: functional
Settings: not given
In short: (§2)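 Conscious guinea pigs challenged with LTD4 ("dyspnea" model) after oral or intravenous dosing; percent protection from LTD4-induced dyspnea plotted against dose to derive ED50; po/iv ratio taken from the oral and intravenous ED50 values.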

SMILES | Ratio
COc1cc(C(=O)NS(=O)(=O)c2ccccc2C)ccc1Cn1cc(C)c2ccc(C(=O)NCC3CCCC3)cc21 | ~20
CCC(CC)CNC(=O)c1ccc2c(c1)c(Cc1ccc(C(=O)NS(=O)(=O)c3ccccc3C)cc1OC)cn2CC | 81
CCCn1cc(Cc2ccc(C(=O)NS(=O)(=O)c3ccccc3C)cc2OC)c2cc(C(=O)NCC3CCCC3)ccc21 | 179
CCC(CC)CNC(=O)c1ccc2c(c1)c(Cc1ccc(C(=O)NS(=O)(=O)c3ccccc3C)cc1OC)cn2C(C)C | 300
COc1cc(C(=O)NS(=O)(=O)c2ccccc2C)ccc1Cc1cn(C)c2ccc(NC(=O)CC3CCCC3)cc12 | 22
CCCCC(CC)CNC(=O)c1ccc2c(c1)c(Cc1ccc(C(=O)NS(=O)(=O)c3ccccc3C)cc1OC)cn2C (stereo unspecified) | 29
CCCn1cc(Cc2ccc(C(=O)NS(=O)(=O)c3ccccc3C)cc2OC)c2cc(C(=O)NCC(CC)CC)ccc21 | 137
CCC(C)CNC(=O)c1ccc2c(c1)c(Cc1ccc(C(=O)NS(=O)(=O)c3ccccc3C)cc1OC)cn2C (stereo unspecified) | 14
CCC(CC)CNC(=O)c1ccc2c(c1)c(Cc1ccc(C(=O)NS(=O)(=O)c3ccccc3Br)cc1OC)cn2C | 25
COc1cc(C(=O)NS(=O)(=O)c2ccccc2C)ccc1Cc1cn(C)c2ccc(C(=O)NCC3CCCC3)cc12 | 28

Test system: not listed separately
Assay: Bioavailability in rat
Format: ADME, organism-based
Settings: in vivo
In short: as §1

bioavailability | SMILES
28.1% | CCC(CC)CNC(=O)c1ccc2c(c1)c(Cc1ccc(C(=O)NS(=O)(=O)c3ccccc3C)cc1OC)cn2CC

Test system: Rattus norvegicus
Assay: Maximum concentration in whole blood recorded in the period 0-24 hr postdose of 1 mg/kg in rat (normalized to a 1 mg/kg dose)
Format: ADME, organism-based
Design: dose 1 mg/kg
Settings: in vivo
In short: as §1

Cmax | SMILES
106 ng/mL | CCCn1cc(Cc2ccc(C(=O)NS(=O)(=O)c3ccccc3C)cc2OC)c2cc(C(=O)NCC3CCCC3)ccc21

Test system: Cavia porcellus
Assay: Effective dose against LTD4-induced bronchoconstriction in guinea pig after intravenous administration
Format: functional
Settings: not given
In short: as §2

SMILES | ED50
COc1cc(C(=O)NS(=O)(=O)c2ccccc2C)ccc1Cn1cc(C)c2ccc(C(=O)NCC3CCCC3)cc21 | 1.62 µmol/kg
CCC(CC)CNC(=O)c1ccc2c(c1)c(Cc1ccc(C(=O)NS(=O)(=O)c3ccccc3C)cc1OC)cn2CC | 0.07 µmol/kg
CCCn1cc(Cc2ccc(C(=O)NS(=O)(=O)c3ccccc3C)cc2OC)c2cc(C(=O)NCC3CCCC3)ccc21 | 0.03 µmol/kg
CCC(CC)CNC(=O)c1ccc2c(c1)c(Cc1ccc(C(=O)NS(=O)(=O)c3ccccc3C)cc1OC)cn2C(C)C | 0.02 µmol/kg
COc1cc(C(=O)NS(=O)(=O)c2ccccc2C)ccc1Cc1cn(C)c2ccc(NC(=O)CC3CCCC3)cc12 | 0.02 µmol/kg
CCCCC(CC)CNC(=O)c1ccc2c(c1)c(Cc1ccc(C(=O)NS(=O)(=O)c3ccccc3C)cc1OC)cn2C (stereo unspecified) | 0.28 µmol/kg
CCCn1cc(Cc2ccc(C(=O)NS(=O)(=O)c3ccccc3C)cc2OC)c2cc(C(=O)NCC(CC)CC)ccc21 | 0.04 µmol/kg
CCC(C)CNC(=O)c1ccc2c(c1)c(Cc1ccc(C(=O)NS(=O)(=O)c3ccccc3C)cc1OC)cn2C (stereo unspecified) | 1.39 µmol/kg
CCC(CC)CNC(=O)c1ccc2c(c1)c(Cc1ccc(C(=O)NS(=O)(=O)c3ccccc3Br)cc1OC)cn2C | 0.84 µmol/kg
COc1cc(C(=O)NS(=O)(=O)c2ccccc2C)ccc1Cc1cn(C)c2ccc(C(=O)NCC3CCCC3)cc12 | 0.69 µmol/kg

Test system: not listed separately
Assay: Maximum concentration in whole blood recorded in the period 0-24 hr postdose of 5.0 mg/kg GP (normalized to a 1 mg/kg dose)
Format: ADME, organism-based
Design: dose 5 mg/kg
Settings: guinea pig, in vivo
In short: (§3)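 Guinea pigs, fasted overnight and cannulated at least 20 h beforehand, given 5 mg/kg orally and intravenously (jugular cannula) in polyethylene glycol/phosphate buffered saline.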

Cmax | SMILES
92 ng/mL | CCC(CC)CNC(=O)c1ccc2c(c1)c(Cc1ccc(C(=O)NS(=O)(=O)c3ccccc3C)cc1OC)cn2CC

Target: T1, Cysteinyl leukotriene receptor 1 (Cavia porcellus, UniProt Q2NNR5)
T1 sequence (Q2NNR5 whole entry): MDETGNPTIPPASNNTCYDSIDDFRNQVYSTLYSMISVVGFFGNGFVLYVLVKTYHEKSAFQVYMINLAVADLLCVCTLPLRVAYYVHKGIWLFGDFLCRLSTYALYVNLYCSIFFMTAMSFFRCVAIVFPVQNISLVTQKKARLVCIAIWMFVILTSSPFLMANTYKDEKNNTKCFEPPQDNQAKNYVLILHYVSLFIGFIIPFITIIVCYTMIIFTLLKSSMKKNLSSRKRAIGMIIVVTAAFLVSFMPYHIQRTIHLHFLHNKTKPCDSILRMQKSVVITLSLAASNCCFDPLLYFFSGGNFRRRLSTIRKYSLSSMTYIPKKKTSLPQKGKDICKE
Assay: Binding affinity to the leukotriene receptor (LTD4) from guinea pig lung parenchymal membranes assayed using [3H]LTD4 as radioligand
Format: tissue-based, Lung parenchyma
Settings: not given
In short: (§4)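 Displacement of [3H]LTD4 from guinea pig lung parenchymal membranes; Ki is the mean of two experiments run in duplicate with separate batches, reported as pKi (-log Ki).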

SMILES | Ki
CCC(CC)CNC(=O)c1ccc2c(c1)c(Cc1ccc(C(=O)NS(=O)(=O)c3ccccc3C)cc1OC)cn2CC | 1 nM
CCC(CC)CNC(=O)c1ccc2c(c1)c(Cc1ccc(C(=O)NS(=O)(=O)c3ccccc3C)cc1OC)cn2C(C)C | 0.501 nM
CCCCC(CC)CNC(=O)c1ccc2c(c1)c(Cc1ccc(C(=O)NS(=O)(=O)c3ccccc3C)cc1OC)cn2C (stereo unspecified) | 6.31 nM
CCCn1cc(Cc2ccc(C(=O)NS(=O)(=O)c3ccccc3C)cc2OC)c2cc(C(=O)NCC(CC)CC)ccc21 | 0.794 nM
CCC(C)CNC(=O)c1ccc2c(c1)c(Cc1ccc(C(=O)NS(=O)(=O)c3ccccc3C)cc1OC)cn2C (stereo unspecified) | 5.01 nM

The next lines start with the values.

Ki | SMILES
10 nM | COc1cc(C(=O)NS(=O)(=O)c2ccccc2C)ccc1Cn1cc(C)c2ccc(C(=O)NCC3CCCC3)cc21
0.316 nM | CCCn1cc(Cc2ccc(C(=O)NS(=O)(=O)c3ccccc3C)cc2OC)c2cc(C(=O)NCC3CCCC3)ccc21
3.16 nM | COc1cc(C(=O)NS(=O)(=O)c2ccccc2C)ccc1Cc1cn(C)c2ccc(C(=O)NCC3CCCC3)cc12

Target: T1, Cysteinyl leukotriene receptor 1
Assay: Binding affinity against leukotriene receptor (LTD4) from guinea pig lung parenchymal membranes using [3H]LTD4 as radio ligand
Format: tissue-based, Lung parenchyma
Settings: not given
In short: as §4

Ki | SMILES
3.98 nM | CCC(CC)CNC(=O)c1ccc2c(c1)c(Cc1ccc(C(=O)NS(=O)(=O)c3ccccc3Br)cc1OC)cn2C

Test system: not listed separately
Assay: Bioavailability was determined in GP
Format: ADME, organism-based, Cavia porcellus
Settings: guinea pig, in vivo
In short: as §3

bioavailability | SMILES
5.1% | CCC(CC)CNC(=O)c1ccc2c(c1)c(Cc1ccc(C(=O)NS(=O)(=O)c3ccccc3C)cc1OC)cn2CC

Test system: not listed separately
Assay: Integrated area under the blood concentration vs time curve for the period 0-24 hr postdose of 5.0 mg/kg (normalized to a 1 mg/kg dose) GP
Format: ADME, organism-based
Design: dose 5 mg/kg, time < 24 hr
Settings: guinea pig, in vivo
In short: as §3

AUC | SMILES
207 ng·h/mL | CCC(CC)CNC(=O)c1ccc2c(c1)c(Cc1ccc(C(=O)NS(=O)(=O)c3ccccc3C)cc1OC)cn2CC

Test system: Rattus norvegicus
Assay: Integrated area under the blood concentration vs time curve for the period 0-24 hr postdose of 1 mg/kg (normalized to a 1 mg/kg dose) in rat
Format: ADME, organism-based
Design: dose 1 mg/kg, time < 24 hr
Settings: in vivo
In short: as §1

AUC | SMILES
1610 ng·h/mL | CCCn1cc(Cc2ccc(C(=O)NS(=O)(=O)c3ccccc3C)cc2OC)c2cc(C(=O)NCC3CCCC3)ccc21

Test system: Cavia porcellus
Assay: Effective dose against LTD4-induced bronchoconstriction in guinea pig after peroral administration
Format: functional
Settings: po
In short: as §2

SMILES | ED50
COc1cc(C(=O)NS(=O)(=O)c2ccccc2C)ccc1Cn1cc(C)c2ccc(C(=O)NCC3CCCC3)cc21 | ~30 µmol/kg
CCC(CC)CNC(=O)c1ccc2c(c1)c(Cc1ccc(C(=O)NS(=O)(=O)c3ccccc3C)cc1OC)cn2CC | 5.3 µmol/kg
CCCn1cc(Cc2ccc(C(=O)NS(=O)(=O)c3ccccc3C)cc2OC)c2cc(C(=O)NCC3CCCC3)ccc21 | 4.8 µmol/kg
CCC(CC)CNC(=O)c1ccc2c(c1)c(Cc1ccc(C(=O)NS(=O)(=O)c3ccccc3C)cc1OC)cn2C(C)C | 4.7 µmol/kg
COc1cc(C(=O)NS(=O)(=O)c2ccccc2C)ccc1Cc1cn(C)c2ccc(NC(=O)CC3CCCC3)cc12 | 0.41 µmol/kg
CCCCC(CC)CNC(=O)c1ccc2c(c1)c(Cc1ccc(C(=O)NS(=O)(=O)c3ccccc3C)cc1OC)cn2C (stereo unspecified) | 8.06 µmol/kg
CCCn1cc(Cc2ccc(C(=O)NS(=O)(=O)c3ccccc3C)cc2OC)c2cc(C(=O)NCC(CC)CC)ccc21 | 5.6 µmol/kg
CCC(C)CNC(=O)c1ccc2c(c1)c(Cc1ccc(C(=O)NS(=O)(=O)c3ccccc3C)cc1OC)cn2C (stereo unspecified) | 20 µmol/kg
CCC(CC)CNC(=O)c1ccc2c(c1)c(Cc1ccc(C(=O)NS(=O)(=O)c3ccccc3Br)cc1OC)cn2C | 21.4 µmol/kg

Target: T2, Cysteinyl leukotriene receptor 1 (Cavia porcellus) (UniProt Q2NNR5)
T2 sequence (whole entry): T1 sequence (Q2NNR5 whole entry)
Assay: Binding affinity against leukotriene receptor (LTE4) from guinea pig tracheal spirals
Format: tissue-based
Settings: not given
In short: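 Functional antagonism in isolated guinea pig tracheal spirals contracted with LTE4 as agonist; KB derived from concentration-response curves, n = number of curves.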

SMILES | pKB
CCC(CC)CNC(=O)c1ccc2c(c1)c(Cc1ccc(C(=O)NS(=O)(=O)c3ccccc3C)cc1OC)cn2CC | 9.5
CCC(CC)CNC(=O)c1ccc2c(c1)c(Cc1ccc(C(=O)NS(=O)(=O)c3ccccc3C)cc1OC)cn2C(C)C | 8.8
COc1cc(C(=O)NS(=O)(=O)c2ccccc2C)ccc1Cc1cn(C)c2ccc(NC(=O)CC3CCCC3)cc12 | 9.7
CCCCC(CC)CNC(=O)c1ccc2c(c1)c(Cc1ccc(C(=O)NS(=O)(=O)c3ccccc3C)cc1OC)cn2C (stereo unspecified) | 8.1
CCCn1cc(Cc2ccc(C(=O)NS(=O)(=O)c3ccccc3C)cc2OC)c2cc(C(=O)NCC(CC)CC)ccc21 | 8.9
CCC(C)CNC(=O)c1ccc2c(c1)c(Cc1ccc(C(=O)NS(=O)(=O)c3ccccc3C)cc1OC)cn2C (stereo unspecified) | 8.7
CCC(CC)CNC(=O)c1ccc2c(c1)c(Cc1ccc(C(=O)NS(=O)(=O)c3ccccc3Br)cc1OC)cn2C | 9.1

Second part, the compound after the results:

pKB | SMILES
8.9 | COc1cc(C(=O)NS(=O)(=O)c2ccccc2C)ccc1Cn1cc(C)c2ccc(C(=O)NCC3CCCC3)cc21
8.7 | CCCn1cc(Cc2ccc(C(=O)NS(=O)(=O)c3ccccc3C)cc2OC)c2cc(C(=O)NCC3CCCC3)ccc21
8.4 | COc1cc(C(=O)NS(=O)(=O)c2ccccc2C)ccc1Cc1cn(C)c2ccc(C(=O)NCC3CCCC3)cc12

Test system: not listed separately
Assay: Maximum concentration in whole blood recorded in the period 0-24 hr postdose of 2.5 mg/kg in rat (normalized to a 1 mg/kg dose)
Format: ADME, organism-based
Design: dose 2.5 mg/kg
Settings: in vivo
In short: as §1

Cmax | SMILES
540 ng/mL | CCC(CC)CNC(=O)c1ccc2c(c1)c(Cc1ccc(C(=O)NS(=O)(=O)c3ccccc3C)cc1OC)cn2CC
